Screening results: PubChem BioAssay, several laboratories
Rows were chosen to be rich in hits. Some 1.4% of all compounds tested hit in one or more screens of this group.
RTF Ca sens act: cardiac RTF calcium sensitivity activators, primary screen, biochemical, IANBD-TnC fluorescence, EC20 calcium; IANBD-labeled TnC RTF fluorescence at EC20 calcium; 0% EC20 calcium, 100% full calcium; activation, % at 7.2 µM; 0.24% of 340,000 active; AID 493008, 2010;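 active = activation above the mean over all tested compounds plus 3 SD, cut at about 30% in these data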;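 note: rise in fluorescence read as greater calcium sensitivity of cardiac thin filaments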
Cardiac RTF inh: cardiac RTF calcium sensitivity inhibitors, primary screen, biochemical, IANBD-TnC fluorescence, EC70 calcium; Troponin I, cardiac muscle (Homo sapiens) + Troponin T, cardiac muscle (Homo sapiens) + …; IANBD-labeled cardiac RTF, Ca2+ fluorescence; inhibition, % at 7.15 µM; 0.12% of 340,000 active; AID 493244, 2011;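 active = inhibition above the mean inhibition of all tested compounds plus 3 SD, cut at about 17% in these data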;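 note: assay run at fixed EC70 calcium of 1.6 mM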
Tn7 DDE FP: inhibitors of Tn7 peptide binding to fibrin DD(E), primary screen, biochemical, fluorescence polarization, human fibrin, Tn7 probe; AID 720508, 2013; 0.13% of 370,000 active; inhibition, % at 8.3 µM; FP displacement of FITC-Tn7 peptide from fibrin DD(E); 0% = median of compound wells per plate; Fibrinogen beta chain (Homo sapiens), P02675;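 active = inhibition above the mean of compounds falling within the control limits plus 3 SD of them, cut at about 14% in these data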
Target sequence (P02675 whole entry, looked up): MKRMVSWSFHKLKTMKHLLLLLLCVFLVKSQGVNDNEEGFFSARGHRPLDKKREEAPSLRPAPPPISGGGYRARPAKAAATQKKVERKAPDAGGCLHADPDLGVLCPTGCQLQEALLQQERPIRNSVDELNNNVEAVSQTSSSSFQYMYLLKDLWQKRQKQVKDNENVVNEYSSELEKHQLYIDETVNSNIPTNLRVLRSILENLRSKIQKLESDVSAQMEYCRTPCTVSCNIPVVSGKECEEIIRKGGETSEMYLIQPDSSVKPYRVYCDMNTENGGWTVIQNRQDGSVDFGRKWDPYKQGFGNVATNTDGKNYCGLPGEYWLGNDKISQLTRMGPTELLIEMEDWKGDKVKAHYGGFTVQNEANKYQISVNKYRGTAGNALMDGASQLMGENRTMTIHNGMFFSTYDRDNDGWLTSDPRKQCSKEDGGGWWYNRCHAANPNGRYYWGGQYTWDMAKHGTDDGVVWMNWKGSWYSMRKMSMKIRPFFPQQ
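Assay system: Human fibrin DD(E) protein | Medium: Tris buffer with calcium and detergent, pH 7.8 | Reagent: 0.1 µM fluorescent Tn7 | Compound dosing: Single point at 8.3 µM | Times: 10 min preincubation, 3 h with tracer, room temperature | Detection: Fluorescence polarization of the labelled Tn7 tracer | Controls: Aha-Tn7 high control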
CRFR2-BP antag: antagonists of CRF-BP/CRF-R2 complex, primary screen, cell-based, HEK293, calcium dye fluorescence, uHTS. AID 588475, 2011. inhibition, % at 11.8 µM. 0.59% of 350,000 active. CRF-induced calcium fluorescence;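 active = inhibition of the ligand-induced calcium signal above about 50% at the single tested concentration, limit read from the data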
DDE Tn6 FP inh: inhibitors of Tn6 peptide binding to fibrin DD(E), primary screen, biochemical, fluorescence polarization, human fibrin, Tn6 probe; Fibrinogen beta chain (Homo sapiens), P02675; Fibrin DD(E) TRITC-Tn6 fluorescence polarization displacement; inhibition, % at 8.3 µM; 0.21% of 370,000 active;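 active = inhibition above a per-campaign cutoff: mean of compounds within control limits plus 3 SD, cut at about 15% in these data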
CRFBP-R2 agonist: agonists of CRF-BP/CRF-R2 complex, primary screen, cell-based, HEK293, calcium dye fluorescence, uHTS; CRF-binding protein / CRF receptor 2 complex (human); calcium dye fluorescence (FLIPR); percent of saturating CRF peptide response; activation, % at 13.2 µM; 0.46% of 350,000 active; AID 588473, 2011;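 active = activation of at least 50%, plus an integration ratio under a set limit after plate pattern correction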
DDE Tn7 confirm: inhibitors of Tn7 peptide binding to fibrin DD(E), confirmation, biochemical, fluorescence polarization, human fibrin, Tn7 probe; shares compounds with Tn7 DDE FP; FP displacement of TRITC-Tn7 peptide from DD(E); 0% set at plate's compound-well median; inhibition, % at 8.3 µM; 5% of 460 active; AID 720628, 2013;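 active = inhibition above the campaign cutoff, the mean of compounds within control limits plus 3 SD, cut at about 14% in these data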;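 note: displacers lower polarization since freed probe rises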
Tn7 DDE ctr: counter-screen for inhibitors of Tn7 peptide binding to fibrin DD(E) | shares compounds with Tn7 DDE FP | TRITC-Tn7 probe displacement, fluorescence polarization | 3% of 460 active | inhibition, % at 8.3 µM;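 active = inhibition above the cutoff, the mean of compounds lying between the control bounds plus 3 SD of those compounds, cut at about 17% in these data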
A number is an active result; i = inactive; nt = no result given.

SMILES | RTF Ca sens act | Cardiac RTF inh | Tn7 DDE FP | CRFR2-BP antag | DDE Tn6 FP inh | CRFBP-R2 agonist | DDE Tn7 confirm | Tn7 DDE ctr
O=C(NC(=S)NC1CCSC1=O)c1ccccc1Cl (stereo not given) | i | i | 15 | i | i | i | i | i
COc1cccc(-c2cnc(C(O)c3c(C)cccc3C)[nH]2)c1 (stereo not given) | nt | nt | i | nt | i | nt | nt | nt
CC(C(=O)N(C)C1CCS(=O)(=O)C1)N1C(=O)/C(=C/c2ccc(F)cc2)SC1=S (stereo not given) | i | i | i | i | i | i | nt | nt
CCOc1cc(/C=C2\CCCc3c2nc2ccccc2c3C(=O)O)ccc1OC | i | i | 64 | i | i | 201 | 31 | i
COC(=O)c1ccc(Cn2ccc3ccc(-c4ccc5ccn(C(=O)c6cccc(OC)c6)c5c4)cc32)cc1 | nt | nt | i | nt | i | nt | nt | nt
N#CC1=C(N)Oc2n[nH]c(-c3ccc(F)cc3)c2C1c1cccc(OC(=O)N2CCOCC2)c1 (stereo not given) | i | i | 15 | i | i | i | i | i
CCCCCCN1CCS(=O)(=O)N(Cc2ccc(OC)cc2)C(C(=O)OC)C1 (stereo not given) | nt | nt | i | nt | i | nt | nt | nt
O=C(Cn1nnc(-c2ccc(F)cc2)n1)Nc1ccc2c(c1)OCCO2 | i | i | 15 | i | i | i | i | i
CCCNC(=O)C1(C)CCCN(C(=O)c2ccccc2OC(F)(F)F)C1 (stereo not given) | nt | nt | i | nt | i | nt | nt | nt
CCCCOCCCNC(=S)Nc1ccc(S(=O)(=O)N2CCOCC2)cc1 | i | i | i | i | i | i | nt | nt
Cc1cc2nc3c(=O)n(C4CCCCC4)c(=O)[nH]c3nc2cc1N | 566 | i | 25 | i | i | i | 17 | i
CCN(C(=O)C(C)N1C(=O)/C(=C/c2ccco2)SC1=S)C1CCS(=O)(=O)C1 (stereo not given) | i | i | 14 | i | i | i | i | i
O=C(NCc1ccncc1)[C@@H]1CCCN1C(=O)[C@@H]1CCCN1C(=O)c1ccccc1 | nt | nt | i | nt | i | nt | nt | nt
O=C(COC(=O)CNC(=O)c1cccs1)Nc1ccc(C(F)(F)F)cc1[N+](=O)[O-] | i | i | 15 | i | i | i | i | i
Cc1ccc(NC(=O)C2CC(O)CN2C(=O)OCc2ccccc2)cc1C (stereo not given) | i | i | 15 | i | i | i | i | i
Cc1cc(=O)[nH]c(N=N/C(=N/Nc2ccc(O)cc2)c2ccccc2)n1 | i | i | i | i | i | i | nt | nt
[N-]=[N+]=NC(c1ccccc1)C(NC(=O)c1cc(C(F)(F)F)cc(C(F)(F)F)c1)c1ccccc1 (stereo not given) | nt | nt | i | nt | i | nt | nt | nt
COc1ccc(C(=O)N2CCN(c3ccc(NC(=O)c4ccco4)cc3)CC2)cc1 | i | i | 14 | i | i | i | i | i
OCCN1CCOCCOc2ccccc2OCCOCC1 | i | i | i | i | i | i | nt | nt
O=C(CN1CCN(C(=O)CNC(=O)c2ccc(N3CCCC3=O)cc2)CC1)Nc1cccc(F)c1 | nt | nt | i | i | i | i | nt | nt
CS(=O)(=O)c1cc(C(=O)O)cc(NCc2ccccc2)c1Oc1ccccc1 | nt | nt | i | i | i | i | nt | nt
COC(=O)c1sc(NC(=S)NC(=O)c2ccc(F)cc2)nc1C | nt | nt | i | nt | i | nt | nt | nt
CCOC(=O)N1CCN(Cc2nc(-c3ccc(Cl)cc3)no2)CC1 | i | i | 15 | i | i | i | i | i
CNC(=O)COC(=O)c1ccc([N+](=O)[O-])cc1Cl | i | i | i | i | i | i | nt | nt
CC1CC2(CC(C)(C(=O)CSc3nc4ccccc4s3)OC2=O)C(=O)O1 (stereo not given) | i | i | i | i | i | i | nt | nt
SMILES | RTF Ca sens act | Cardiac RTF inh | Tn7 DDE FP | CRFR2-BP antag | DDE Tn6 FP inh | CRFBP-R2 agonist | DDE Tn7 confirm | Tn7 DDE ctr
CC(=O)Nc1sc(C)c(C)c1C(=O)OCC(=O)Nc1ccccc1C(F)(F)F | nt | nt | 16 | i | i | i | i | i
Cn1cccc1C(=O)OCC(=O)NCc1ccc2c(c1)OCO2 | i | i | 21 | i | i | i | i | i
NC(=O)c1cc(-c2csc(NCCc3ccccc3)n2)ccc1O | i | i | i | i | i | i | nt | nt
NC(=O)CC(NC(=O)Cc1ccc(Cl)cc1)c1ccc(NC2CCCC2)c([N+](=O)[O-])c1 (stereo not given) | i | i | 14 | i | i | i | i | i
O=C(OCC(=O)N1CCCc2ccccc21)c1cccc(C(F)(F)F)c1 | i | i | 15 | i | i | i | i | i
CCOc1ccc(/C=C/C(=O)c2c(O)c3ccccc3oc2=O)cc1 | i | i | i | i | i | i | nt | nt
O=[N+]([O-])c1ccc(CP(=O)(c2ccccc2)c2ccccc2)cc1 | i | i | 14 | i | i | i | i | i
CCC[C@@H](/C=C/C(=O)OC(C)(C)C)Sc1ccccc1OC | nt | nt | i | nt | i | nt | nt | nt
CCOC(=O)C1=CCC(c2cccc3ccccc23)N(S(=O)(=O)c2ccc(C)cc2)C1 (stereo not given) | nt | nt | i | nt | i | nt | nt | nt
COC(=O)/C=C/C(=O)Nc1cccc(C(F)(F)F)c1 | i | i | 14 | i | i | i | i | i
O=C(NC1CCCCN(Cc2ccc(OC(F)(F)F)cc2)C1=O)c1cccc(F)c1 (stereo not given) | nt | nt | i | nt | i | nt | nt | nt
N#CCC[C@@H]1CC[C@]2(CCCN(C(=O)c3cccnc3)C2)O1 | nt | nt | i | nt | i | nt | nt | nt
CN(Cc1ccccc1)C(=O)OCc1cn(Cc2ccccc2F)nn1 | nt | nt | i | nt | i | nt | nt | nt
CC1(C)CC(=O)C2=C(C1)N(Cc1ccco1)C(=O)C2(NC(=O)C1CCCCC1)C(F)(F)F (stereo not given) | i | i | 14 | i | i | i | i | i
CSCCCNC(=O)c1oc(=O)c2ccccc2c1-c1ccc(C)cc1 | nt | nt | 15 | nt | i | nt | i | i
O=C(Nc1cccc(Cl)c1)N1CCCC1 | i | i | 14 | i | i | i | i | i
CN(C)S(=O)(=O)N1CCC(Oc2ccc(C(=O)N3C[C@@H]4CCC[C@H]3C4)cc2)CC1 | i | i | 14 | i | i | i | i | i
